Data as given in ChEMBL document CHEMBL4007452, “Discovery of an Orally Selective Inhibitor of Signal Transducer and Activator of Transcription 3 Using Advanced Multiple Ligand Simultaneous Docking” (J Med Chem, 2017).
Calls of active or inactive are those of the source. No cut-off for these calls is given here.

What was measured:
[1] = Cmax in Sprague-Dawley rat plasma at 1 mg/kg, iv measured after 24 hrs by UPLC analysis; type: ADME, organism-based; parameters: dose 1 mg/kg, route intravenous
How it was run: (§1)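 Rat plasma sampled from 2 min to 24 h after a single i.v. (1 mg/kg) or p.o. (10 mg/kg) dose. Parameters were derived from the concentration-time profiles. The bioanalytical method was validated to FDA guidelines for selectivity, linearity, LLOQ, accuracy, precision, recovery, matrix effect and stability.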

[2] = AUC (0 to infinity) in Sprague-Dawley rat plasma at 1 mg/kg, iv measured after 24 hrs by UPLC analysis; type: ADME, organism-based; parameters: dose 1 mg/kg, time infinity, route intravenous; how it was run: as §1
[3] = target: Epidermal growth factor receptor (Homo sapiens) (UniProt P00533); test: Inhibition of EGFR in human UW426 cells assessed as reduction in p-ERK1/2 (T202/Y204) level at 1 to 2.5 uM after 24 hrs by immunoblot analysis; type: cell-based
How it was run: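 UW426 cells at 60–80% confluence were treated 24 h at 1-2.5 µM with 10% FBS, against a DMSO control, then immunoblotted.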

[4] = target: T1, Signal transducer and activator of transcription 3 (Homo sapiens, UniProt P40763); details: 5 to 10 uM
[5] = test system: Mus musculus; test: Toxicity in BALB/c nude mouse xenografted with human MDA-MB-231 cells assessed as reduction in body weight at 2.5 to 10 mg/kg, po qd administered for 32 days; type: organism-based; details: in vivo, 768 h
How it was run: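 MDA-MB-231 cells (5 x 10^6) were implanted s.c. in the flank of 6-week-old female athymic BALB/c nude mice. Oral dosing started at a tumor volume of about 100 mm3, with 8 mice per group and a saline vehicle control. […] Body weight was tracked over the 32-day treatment.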

[6] = AUC (0 to t) in Sprague-Dawley rat plasma at 1 mg/kg, iv measured after 24 hrs by UPLC analysis; type: ADME, organism-based; parameters: dose 1 mg/kg, time < 24 hr, route intravenous; how it was run: as §1
[7] = target: T1, Signal transducer and activator of transcription 3; details: 2.5 to 5 uM
[8] = target: T2, Signal transducer and activator of transcription 1-alpha/beta (Homo sapiens) (UniProt P42224); test: Inhibition of STAT1 in human MDA-MB-231 cells assessed as reduction in STAT1 phosphorylation at Y701 site at 2.5 to 10 uM after 12 hrs by immunoblot analysis; type: cell-based
T2 sequence (whole entry): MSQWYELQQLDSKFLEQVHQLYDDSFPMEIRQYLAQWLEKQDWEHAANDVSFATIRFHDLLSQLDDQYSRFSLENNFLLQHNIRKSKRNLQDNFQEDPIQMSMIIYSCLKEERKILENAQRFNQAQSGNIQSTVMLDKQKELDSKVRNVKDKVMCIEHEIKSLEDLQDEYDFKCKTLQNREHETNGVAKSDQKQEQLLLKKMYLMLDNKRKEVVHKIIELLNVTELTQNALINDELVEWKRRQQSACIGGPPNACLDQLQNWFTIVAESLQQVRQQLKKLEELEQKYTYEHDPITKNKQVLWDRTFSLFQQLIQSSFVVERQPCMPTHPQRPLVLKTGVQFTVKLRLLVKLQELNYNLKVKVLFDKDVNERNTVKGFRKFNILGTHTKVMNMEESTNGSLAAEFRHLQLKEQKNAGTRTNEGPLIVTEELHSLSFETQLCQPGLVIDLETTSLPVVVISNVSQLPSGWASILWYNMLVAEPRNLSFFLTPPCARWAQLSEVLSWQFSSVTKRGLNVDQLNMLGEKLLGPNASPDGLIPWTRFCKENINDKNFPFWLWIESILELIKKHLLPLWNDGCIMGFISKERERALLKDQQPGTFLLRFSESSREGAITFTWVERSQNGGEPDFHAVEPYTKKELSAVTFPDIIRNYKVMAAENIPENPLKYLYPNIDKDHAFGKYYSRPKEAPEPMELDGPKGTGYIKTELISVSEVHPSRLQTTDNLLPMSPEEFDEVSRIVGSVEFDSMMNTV

[9] = test system: Mus musculus; test: In vivo inhibition of STAT3 in po dosed BALB/c nude mouse xenografted with human MDA-MB-231 assessed as reduction in p-STAT3 level administered as qd for 32 days by DAB-staining based IHC analysis; type: functional, organism-based
How it was run: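 Fixed sections of MDA-MB-231 xenograft tumors from orally dosed nude mice were immunostained for p-STAT3, with positive cells visualized by DAB.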

[10] = test system: Mus musculus; test: Effect on total STAT3 level in BALB/c nude mouse xenografted with human MDA-MB-231 at 2.5 to 10 mg/kg, po qd administered for 32 days by Western blot analysis; type: ADME, organism-based; details: in vivo, 768 h
How it was run: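 Whole-cell lysates from MDA-MB-231 xenograft tumors of mice dosed orally at 2.5, 5 or 10 mg/kg were immunoblotted for P-STAT3(Y705), T-STAT3 and GAPDH.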

[11] = test system: Rattus norvegicus; test: AUMC (0 to infinity) in Sprague-Dawley rat plasma at 10 mg/kg, po measured after 24 hrs by UPLC analysis; type: ADME, organism-based; details: in vivo; how it was run: as §1
[12] = Terminal half life in Sprague-Dawley rat plasma at 1 mg/kg, iv measured after 24 hrs by UPLC analysis; type: ADME, organism-based; details: read-out: beta t1/2 (converted)
How it was run: (§2)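 Rats dosed i.v. or p.o. Plasma concentrations followed from 2 min to 24 h after dosing. The bioanalytical method was validated to FDA guidelines for selectivity, linearity, LLOQ, accuracy, precision, recovery, matrix effect and stability.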

[13] = test system: Rattus norvegicus; test: AUMC (0 to t) in Sprague-Dawley rat plasma at 1 mg/kg, iv measured after 24 hrs by UPLC analysis; type: ADME, organism-based; details: in vivo; how it was run: as §1
[14] = Tmax in Sprague-Dawley rat plasma at 1 mg/kg, iv measured after 24 hrs by UPLC analysis; type: ADME, organism-based; how it was run: as §2

T1 sequence (P40763 whole entry): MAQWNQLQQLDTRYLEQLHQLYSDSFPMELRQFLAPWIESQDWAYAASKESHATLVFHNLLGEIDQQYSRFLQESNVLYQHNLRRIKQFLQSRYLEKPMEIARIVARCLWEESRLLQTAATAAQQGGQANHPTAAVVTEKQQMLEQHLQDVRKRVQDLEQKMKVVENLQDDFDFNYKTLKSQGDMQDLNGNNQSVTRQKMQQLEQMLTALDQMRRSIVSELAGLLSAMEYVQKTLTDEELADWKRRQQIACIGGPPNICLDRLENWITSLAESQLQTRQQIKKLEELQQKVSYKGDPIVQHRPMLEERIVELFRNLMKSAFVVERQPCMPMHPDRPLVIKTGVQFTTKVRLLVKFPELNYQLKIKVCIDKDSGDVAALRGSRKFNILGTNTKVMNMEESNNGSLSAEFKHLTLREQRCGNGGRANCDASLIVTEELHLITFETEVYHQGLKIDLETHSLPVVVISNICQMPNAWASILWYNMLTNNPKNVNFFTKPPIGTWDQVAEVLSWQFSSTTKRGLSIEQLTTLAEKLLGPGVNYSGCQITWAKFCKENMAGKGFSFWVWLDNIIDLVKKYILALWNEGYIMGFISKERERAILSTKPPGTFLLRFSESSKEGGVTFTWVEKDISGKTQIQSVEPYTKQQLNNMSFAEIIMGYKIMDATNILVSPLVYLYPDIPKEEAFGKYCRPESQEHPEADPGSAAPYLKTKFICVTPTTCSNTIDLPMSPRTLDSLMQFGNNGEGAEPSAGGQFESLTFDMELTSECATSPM
Sequence of Epidermal growth factor receptor (Homo sapiens) (P00533 whole entry): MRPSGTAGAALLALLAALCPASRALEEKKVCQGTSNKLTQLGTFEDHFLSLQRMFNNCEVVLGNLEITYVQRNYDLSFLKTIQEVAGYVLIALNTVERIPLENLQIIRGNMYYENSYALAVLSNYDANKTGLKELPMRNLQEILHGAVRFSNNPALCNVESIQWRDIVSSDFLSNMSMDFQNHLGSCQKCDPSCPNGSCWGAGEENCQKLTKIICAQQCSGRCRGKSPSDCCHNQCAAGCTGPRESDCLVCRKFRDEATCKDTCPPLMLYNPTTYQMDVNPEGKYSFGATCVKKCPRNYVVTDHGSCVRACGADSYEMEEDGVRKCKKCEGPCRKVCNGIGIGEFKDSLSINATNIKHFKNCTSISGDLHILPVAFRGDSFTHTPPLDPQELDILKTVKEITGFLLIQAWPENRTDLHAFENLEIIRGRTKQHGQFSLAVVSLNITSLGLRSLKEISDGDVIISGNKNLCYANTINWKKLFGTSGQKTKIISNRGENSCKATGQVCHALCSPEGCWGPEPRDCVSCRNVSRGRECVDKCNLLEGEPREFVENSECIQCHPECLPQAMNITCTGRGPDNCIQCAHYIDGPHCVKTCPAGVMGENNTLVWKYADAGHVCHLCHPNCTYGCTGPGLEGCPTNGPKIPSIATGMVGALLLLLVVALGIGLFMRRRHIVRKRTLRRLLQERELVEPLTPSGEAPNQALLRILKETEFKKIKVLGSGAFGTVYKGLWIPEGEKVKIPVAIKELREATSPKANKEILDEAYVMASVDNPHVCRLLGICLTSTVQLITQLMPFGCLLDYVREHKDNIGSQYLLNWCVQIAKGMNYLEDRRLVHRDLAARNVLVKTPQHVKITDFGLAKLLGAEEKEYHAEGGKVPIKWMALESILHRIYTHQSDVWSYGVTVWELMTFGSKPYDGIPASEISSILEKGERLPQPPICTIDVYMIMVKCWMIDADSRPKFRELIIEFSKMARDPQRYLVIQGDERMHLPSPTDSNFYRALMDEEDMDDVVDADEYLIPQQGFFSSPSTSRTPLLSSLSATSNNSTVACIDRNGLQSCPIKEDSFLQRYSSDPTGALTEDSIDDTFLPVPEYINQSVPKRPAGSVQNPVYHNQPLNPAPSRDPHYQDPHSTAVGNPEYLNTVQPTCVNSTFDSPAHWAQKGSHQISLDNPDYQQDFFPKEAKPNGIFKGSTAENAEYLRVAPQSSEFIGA

In the case of `NS(=O)(=O)c1cccc2c1C(=O)C=C(Nc1ccccc1N1CCNCC1)C2=O`, the Cmax [1] was 359 ng/mL, the AUC(0-inf) [2] was 199 ng·h/mL and the inhibition [3] was “inactive”. The inhibition [4] was “Active”, the Activity [5] was “Non-Toxic” and the AUC(0-t) at 24 h [6] was 189 ng·h/mL. For the same compound, the inhibition [7] was “Active”, the inhibition [8] was “inactive” and the inhibition [9] was “Dose-dependent effect”. For the same compound, the Activity [10] was “Non-Toxic”, the AUMC [11] was 2002.1 hr2.ng/ml and the half-life [12] was 42.6 min. The AUMCt [13] was 109.3 hr2.ng/ml and the Tmax [14] was 1.98 min.
